# Test results as given in ChEMBL document CHEMBL3997801, “Design, Palladium-Catalyzed Synthesis, and Biological Investigation of 2-Substituted 3-Aroylquinolin-4(1H)-ones as Inhibitors of the Hedgehog Signaling Pathway” (J Med Chem, 2017).
# Calls of active or inactive are those of the source. No cut-off for these calls is given here.
# Assays:
# [1] = molecular target: Protein smoothened (Mus musculus) (UniProt P56726); assay: Antagonist activity at Smo in Ptch1-/- mouse MEF assessed as inhibition of Hh signaling pathway by measuring suppression of CycD2 mRNA expression at 5 uM after 48 hrs by qRT-PCR method
# Chain of Protein smoothened (Mus musculus) (P56726 whole entry): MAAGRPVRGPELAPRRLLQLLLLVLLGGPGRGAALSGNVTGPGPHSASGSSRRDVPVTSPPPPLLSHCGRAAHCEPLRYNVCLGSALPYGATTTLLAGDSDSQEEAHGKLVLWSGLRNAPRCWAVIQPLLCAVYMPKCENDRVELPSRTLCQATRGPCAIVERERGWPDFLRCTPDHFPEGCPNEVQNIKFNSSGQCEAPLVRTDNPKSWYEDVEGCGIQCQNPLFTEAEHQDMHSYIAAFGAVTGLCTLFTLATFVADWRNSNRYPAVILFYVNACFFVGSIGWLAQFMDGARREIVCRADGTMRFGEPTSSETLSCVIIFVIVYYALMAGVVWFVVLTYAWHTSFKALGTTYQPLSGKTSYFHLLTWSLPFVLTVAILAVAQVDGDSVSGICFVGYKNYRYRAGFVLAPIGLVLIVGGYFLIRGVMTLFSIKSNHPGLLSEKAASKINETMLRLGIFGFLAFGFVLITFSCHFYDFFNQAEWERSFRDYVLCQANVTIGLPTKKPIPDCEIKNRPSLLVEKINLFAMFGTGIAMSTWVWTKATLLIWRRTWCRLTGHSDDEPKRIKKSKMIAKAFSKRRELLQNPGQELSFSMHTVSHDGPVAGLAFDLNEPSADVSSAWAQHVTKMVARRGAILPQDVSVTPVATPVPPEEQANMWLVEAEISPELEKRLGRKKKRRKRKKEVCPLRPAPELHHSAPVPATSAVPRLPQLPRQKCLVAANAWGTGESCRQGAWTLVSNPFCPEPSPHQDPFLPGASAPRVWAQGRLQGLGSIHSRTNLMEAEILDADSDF
# [2] = molecular target: Protein smoothened (Mus musculus) (UniProt P56726); assay: Antagonist activity at Smo in Ptch1+/- mouse medulloblastoma cells assessed as inhibition of Hh signaling pathway by measuring suppression of CycD1 mRNA expression at 10 uM after 24 hrs by qRT-PCR method
# Method in brief: (§1)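 Freshly isolated Ptch1± mouse MB cells in short-term culture, treated 24 h with compound (10 μM) or DMSO. mRNA measured by qRT-PCR against a calibrator (arbitrary units) and normalized to β2-microglobulin and HPRT. Mean ± SD of three independent experiments.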
# [3] = molecular target: Protein smoothened (Mus musculus) (UniProt P56726); assay: Antagonist activity at Smo in […]-stimulated mouse granule cell progenitors assessed as inhibition of Hh signaling pathway-dependent cell proliferation by measuring suppression of Gli1 protein expression at 5 uM after 24 hrs by Western blot method
# [4] = molecular target: Protein smoothened (Mus musculus) (UniProt P56726); assay: Antagonist activity at Smo in Ptch1-/- mouse MEF assessed as inhibition of Hh signaling pathway by measuring suppression of HIP1 mRNA expression at 5 uM after 48 hrs by qRT-PCR method
# [5] = molecular target: Protein smoothened (Mus musculus) (UniProt P56726); assay: Antagonist activity at Smo in […]-stimulated mouse granule cell progenitors assessed as inhibition of Hh signaling pathway-dependent cell proliferation by measuring suppression of Gli2 mRNA expression at 5 uM after 24 hrs by qRT-PCR method
# [6] = molecular target: Protein smoothened (Mus musculus) (UniProt P56726); assay: Antagonist activity at Smo in Ptch1+/- mouse medulloblastoma cells assessed as inhibition of Hh signaling pathway by measuring suppression of Ptch1 mRNA expression at 10 uM after 24 hrs by qRT-PCR method; method in brief: as §1
# [7] = molecular target: Protein smoothened (Mus musculus) (UniProt P56726); assay: Antagonist activity at Smo in […]-stimulated mouse granule cell progenitors assessed as inhibition of Hh signaling pathway-dependent cell proliferation by measuring suppression of Ptch1 mRNA expression at 5 uM after 24 hrs by qRT-PCR method
# [8] = molecular target: Protein smoothened (Mus musculus) (UniProt P56726); assay: Antagonist activity at Smo in mouse ASZ001 cells assessed as inhibition of Hh signaling pathway by measuring suppression of Gli2 mRNA expression at 10 uM after 48 hrs by qRT-PCR method; format: cell-based
# Method in brief: (§2)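 ASZ001 BCC cells (154CF medium, 2% chelated FBS, 0.05 mM CaCl2), treated 48 h with compound or DMSO. Transcripts quantified by qRT-PCR relative to a calibrator, normalized to β2-microglobulin and HPRT.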
# [9] = molecular target: Protein smoothened (Mus musculus) (UniProt P56726); assay: Antagonist activity at Smo in Ptch1-/- mouse MEF assessed as inhibition of Hh signaling pathway by measuring suppression of CycD1 mRNA expression at 5 uM after 48 hrs by qRT-PCR method
# Protein smoothened = Protein smoothened (Mus musculus, UniProt P56726); assay: Inhibition of Bodipy-cyclopamine binding to mouse FLAG-tagged Smo expressed in HEK293 cells after 3 hrs by Hoechst staining based fluorescence assay; format: cell-based
# Chain of Protein smoothened (P56726 whole entry): as above
# Method in brief: (§3)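 Cells transiently transfected with mouse Flag-tagged Smo WT or D477G were washed in PBS/0.5% FBS, fixed 10 min in 4% paraformaldehyde and permeabilized with 0.2% Triton X-100. They were then incubated 3 h at 37 °C with Bodipy-cyclopamine 5 nM plus compound, with Hoechst nuclear stain. Green signal was scored in 3–4 fields per coverslip (20×) as % of binding with BC alone.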
# [10] = molecular target: Protein smoothened (Mus musculus) (UniProt P56726); assay: Antagonist activity at Smo in mouse ASZ001 cells assessed as inhibition of Hh signaling pathway by measuring suppression of CycD2 mRNA expression at 10 uM after 48 hrs by qRT-PCR method; format: cell-based; method in brief: as §2
# [11] = molecular target: Protein smoothened (Mus musculus) (UniProt P56726); assay: Antagonist activity at Smo in mouse ASZ001 cells assessed as inhibition of Hh signaling pathway by measuring suppression of Gli1 mRNA expression at 10 uM after 48 hrs by qRT-PCR method; format: cell-based; method in brief: as §2
# [12] = (§4) Inhibition of Bodipy-cyclopamine binding to mouse FLAG-tagged Smo D477G mutant expressed in HEK293 cells after 3 hrs by Hoechst staining based fluorescence assay; format: cell-based; method in brief: as §3
# Mus musculus = organism: Mus musculus; assay: as §4; format: cell-based; method in brief: as §3
# [13] = molecular target: Protein smoothened (Mus musculus) (UniProt P56726); assay: Antagonist activity at Smo in […]-stimulated mouse granule cell progenitors assessed as inhibition of Hh signaling pathway-dependent cell proliferation by measuring suppression of Gli1 mRNA expression at 5 uM after 24 hrs by qRT-PCR method
# [14] = molecular target: Protein smoothened (Mus musculus) (UniProt P56726); assay: Antagonist activity at Smo in mouse ASZ001 cells assessed as inhibition of Hh signaling pathway by measuring suppression of Ptch1 mRNA expression at 10 uM after 48 hrs by qRT-PCR method; format: cell-based; method in brief: as §2
# [15] = molecular target: Protein smoothened (Mus musculus) (UniProt P56726); assay: Antagonist activity at Smo in mouse ASZ001 cells assessed as inhibition of Hh signaling pathway by measuring suppression of BMP2 mRNA expression at 10 uM after 48 hrs by qRT-PCR method; format: cell-based; method in brief: as §2
# [16] = molecular target: Protein smoothened (Mus musculus) (UniProt P56726); assay: Antagonist activity at Smo in mouse ASZ001 cells assessed as inhibition of Hh signaling pathway by measuring suppression of CycD1 mRNA expression at 10 uM after 48 hrs by qRT-PCR method; format: cell-based; method in brief: as §2
# [17] = molecular target: Protein smoothened (Mus musculus) (UniProt P56726); assay: Antagonist activity at Smo in Ptch1+/- mouse medulloblastoma cells assessed as inhibition of Hh pathway dependent cell growth up to 72 hrs by trypan blue assay
# Method in brief: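 Primary MB cells freshly isolated from Ptch1± mouse tumours, used in short-term culture to keep Hh sensitivity; compound 10 μM or DMSO control; viable cells counted by trypan blue after 24, 48 and 72 h. Mean ± SD of three independent experiments.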
# [18] = molecular target: Protein smoothened (Mus musculus) (UniProt P56726); assay: Antagonist activity at Smo in Ptch1-/- mouse MEF assessed as inhibition of Hh signaling pathway by measuring suppression of Gli1 mRNA expression at 5 uM after 48 hrs by qRT-PCR method
# [19] = molecular target: Protein smoothened (Mus musculus) (UniProt P56726); assay: Antagonist activity at Smo in Ptch1-/- mouse MEF assessed as inhibition of Hh signaling pathway by measuring suppression of Ptch1 mRNA expression at 5 uM after 48 hrs by qRT-PCR method
# [20] = molecular target: Protein smoothened (Mus musculus) (UniProt P56726); assay: Antagonist activity at Smo in mouse ASZ001 cells assessed as inhibition of Hh pathway dependent cell growth up to 72 hrs by trypan blue assay; format: cell-based
# Method in brief: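 ASZ001 BCC cells grown in 154CF medium with 2% Chelex-chelated FBS and 0.05 mM CaCl2, treated with compound or DMSO control; viable cells counted by trypan blue after 24, 48 and 72 h.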
# [21] = molecular target: Protein smoothened (Mus musculus) (UniProt P56726); assay: Antagonist activity at Smo in Ptch1+/- mouse medulloblastoma cells assessed as inhibition of Hh signaling pathway by measuring suppression of CycD2 mRNA expression at 10 uM after 24 hrs by qRT-PCR method; method in brief: as §1
# [22] = molecular target: Protein smoothened (Mus musculus) (UniProt P56726); assay: Antagonist activity at Smo in […]-stimulated mouse granule cell progenitors assessed as inhibition of Hh signaling pathway-dependent cell proliferation by measuring suppression of CycD1 mRNA expression at 5 uM after 24 hrs by qRT-PCR method
# [23] = molecular target: Protein smoothened (Mus musculus) (UniProt P56726); assay: Antagonist activity at Smo in Ptch1+/- mouse medulloblastoma cells assessed as inhibition of Hh signaling pathway by measuring suppression of Gli2 mRNA expression at 10 uM after 24 hrs by qRT-PCR method; method in brief: as §1
# [24] = molecular target: Protein smoothened (Mus musculus) (UniProt P56726); assay: Antagonist activity at Smo in […]-stimulated mouse granule cell progenitors assessed as inhibition of Hh signaling pathway-dependent cell proliferation by measuring suppression of N-Myc mRNA expression at 5 uM after 24 hrs by qRT-PCR method
# [25] = molecular target: Protein smoothened (Mus musculus) (UniProt P56726); assay: Antagonist activity at Smo in Ptch1+/- mouse medulloblastoma cells assessed as inhibition of Hh signaling pathway by measuring suppression of Gli1 mRNA expression at 10 uM after 24 hrs by qRT-PCR method; method in brief: as §1
# [26] = molecular target: Protein smoothened (Mus musculus) (UniProt P56726); assay: Antagonist activity at Smo in […]-stimulated mouse granule cell progenitors assessed as inhibition of Hh signaling pathway-dependent cell proliferation by measuring suppression of CycD1 protein expression at 5 uM after 24 hrs by Western blot method
# [27] = molecular target: Protein smoothened (Mus musculus) (UniProt P56726); assay: Antagonist activity at Smo in Ptch1-/- mouse MEF assessed as inhibition of Hh signaling pathway by measuring suppression of Gli2 mRNA expression at 5 uM after 48 hrs by qRT-PCR method
# [28] = molecular target: Protein smoothened (Mus musculus) (UniProt P56726); assay: Antagonist activity at Smo in Ptch1-/- mouse MEF assessed as inhibition of Hh signaling pathway by measuring suppression of Igf2 mRNA expression at 5 uM after 48 hrs by qRT-PCR method
# [29] = molecular target: Protein smoothened (Mus musculus) (UniProt P56726); assay: Antagonist activity at Smo in […]-stimulated mouse granule cell progenitors assessed as inhibition of Hh signaling pathway-dependent cell proliferation by measuring suppression of NMyc protein expression at 5 uM after 24 hrs by Western blot method
# [30] = molecular target: Protein smoothened (Mus musculus) (UniProt P56726); assay: Antagonist activity at Smo in […]-stimulated mouse granule cell progenitors assessed as inhibition of Hh signaling pathway-dependent cell proliferation by measuring suppression of CycD2 mRNA expression at 5 uM after 24 hrs by qRT-PCR method
SMILES,inhibition [1],inhibition [2],inhibition [3],inhibition [4],inhibition [5],inhibition [6],inhibition [7],inhibition [8],inhibition [9],IC50 (Protein smoothened) [µM],inhibition [10],inhibition [11],IC50 [12] [µM],inhibition (Mus musculus),inhibition [13],inhibition [14],inhibition [15],inhibition [16],growth inhibition (GI) [17],inhibition [18],also measured
COc1cccc(C(=O)c2c(-c3ccccc3)[nH]c3ccccc3c2=O)c1,Active,Active,Active,Active,Active,Active,Active,Active,Active,13.8,Active,Active,12.4,Dose-dependent effect,Active,Active,Active,Active,Dose-dependent effect,Active,inhibition [19]: Active; growth inhibition (GI) [20]: Dose-dependent effect; inhibition [21]: Active; inhibition [22]: Active; inhibition [23]: Active; inhibition [24]: Active; inhibition [25]: Active; inhibition [26]: Active; inhibition [27]: Active; inhibition [28]: Active; inhibition [29]: Active; inhibition [30]: Active
O=C(c1ccccc1)c1c(-c2ccccc2)[nH]c2ccc(Br)cc2c1=O,Active,Active,Active,Active,Active,Active,Active,Active,Active,24,Active,Active,29.4,Dose-dependent effect,Active,Active,Active,Active,Dose-dependent effect,Active,inhibition [19]: Active; growth inhibition (GI) [20]: Dose-dependent effect; inhibition [21]: Active; inhibition [22]: Active; inhibition [23]: Active; inhibition [24]: Active; inhibition [25]: Active; inhibition [26]: Active; inhibition [27]: Active; inhibition [28]: Active; inhibition [29]: Active; inhibition [30]: Active
